Source: PubChem BioAssay
UCH37 DUB inh = blocks the human deubiquitinase UCH37. Q9Y5K5. purified proteasome/UCH37, Ub-AMC cleavage fluorescence. inhibition, % (test concentration not listed). hit rate 0.33% among 330,000;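 active means mean inhibition over replicate wells above about 20%, limit read from the data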;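 further: 0% = compound-free wells with enzyme and 100% = wells lacking proteasome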
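Material: human UCH37 enzyme supplied as purified proteasome complex. Measure: % inhibition of Ub-AMC cleavage fluorescence. Medium: pH 7.4 Tris-HCl (50 mM) with ovalbumin, ATP-MgCl2, DTT. Times: 30 min preincubation with enzyme, 25 min cleavage at room temperature. Detection: AMC fluorescence intensity at 355/460 nm.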
aDG glyco up = increases alpha dystroglycan glycosylation. Pro5-aDG cells, alpha-DG glycosylation AlphaScreen (IIH6); 0% Pro5, 100% B10-LARGE cell signal. activation, % at 10 µM. hit rate 0.22% among 360,000. AID 624168;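 active means activation of at least 8% versus controls, or a plate z-score of at least 8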;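 further: Pro5 are CHO cells carrying HIG-tagged alpha-DG that lacks glycosylation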
B2AR ag = activates human beta-2 adrenergic receptor causing internalization | P07550 | Am2.2-beta2AR cells, FAP receptor internalization, flow cytometry | response, % (no concentration beside the values) | hit rate 0.43% among 340,000;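 active means response above a set limit, near 3 SD of response in nonfluorescent compounds, cut at about 42% in these data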
PfG6PD inh = PfG6PD (Plasmodium falciparum) enzyme inhibition. PfGluPho enzyme, NADPH resazurin-diaphorase fluorescence. inhibition, % at 20 µM. hit rate 0.78% among 350,000;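 active means inhibition reaching at least a set limit at 20 µM in the primary screen, cut at about 59% in these data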;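 further: 0% = DMSO wells with substrate and 100% = DMSO wells lacking glucose-6-phosphate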
HKDC1 inh = blocks human hexokinase HKDC1 activity. recombinant HKDC1, G6PDH/diaphorase resazurin coupled fluorescence. inhibition, % at 20 µM. hit rate 0.16% among 340,000. AID 493160;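 active means inhibition above about 35% when tested at 20 µM, limit read from the data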;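 further: plate controls were DMSO wells with enzyme for no effect and DMSO wells lacking enzyme for full effect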
Target sequence (Q2TB90 whole entry, looked up): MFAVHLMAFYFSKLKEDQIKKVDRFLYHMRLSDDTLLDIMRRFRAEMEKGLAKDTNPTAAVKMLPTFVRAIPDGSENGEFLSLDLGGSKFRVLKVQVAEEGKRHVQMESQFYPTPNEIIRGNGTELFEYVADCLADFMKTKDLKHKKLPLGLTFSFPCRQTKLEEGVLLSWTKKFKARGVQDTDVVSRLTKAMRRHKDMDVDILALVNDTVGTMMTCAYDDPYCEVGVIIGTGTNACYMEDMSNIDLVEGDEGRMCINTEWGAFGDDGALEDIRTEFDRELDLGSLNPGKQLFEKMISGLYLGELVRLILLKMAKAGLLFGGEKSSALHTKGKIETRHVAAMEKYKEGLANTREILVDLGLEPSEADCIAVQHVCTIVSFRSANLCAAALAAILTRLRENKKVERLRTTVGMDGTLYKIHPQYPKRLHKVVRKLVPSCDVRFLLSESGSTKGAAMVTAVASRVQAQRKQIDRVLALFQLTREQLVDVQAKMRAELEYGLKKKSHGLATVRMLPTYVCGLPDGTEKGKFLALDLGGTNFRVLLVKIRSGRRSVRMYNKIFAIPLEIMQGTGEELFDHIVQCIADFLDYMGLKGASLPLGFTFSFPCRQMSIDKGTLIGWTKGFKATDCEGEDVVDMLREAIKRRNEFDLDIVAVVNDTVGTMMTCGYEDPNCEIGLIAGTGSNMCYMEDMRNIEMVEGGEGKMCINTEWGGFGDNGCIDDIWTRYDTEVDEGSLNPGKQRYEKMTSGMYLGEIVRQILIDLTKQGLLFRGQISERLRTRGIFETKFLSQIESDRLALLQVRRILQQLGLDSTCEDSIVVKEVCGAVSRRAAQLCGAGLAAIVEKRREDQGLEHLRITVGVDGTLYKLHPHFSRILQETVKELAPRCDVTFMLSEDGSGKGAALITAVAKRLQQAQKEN
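test system = in-house recombinant HK5 (HKDC1) enzyme | amount = HKDC1 at 5 µg/mL | control set = DMSO-enzyme wells negative, buffer-substituted wells positive | compound = one dose of 20 µM, 1% DMSO | schedule = reaction time 90 min, room temperature, protected from light | technique = resorufin fluorescence at 613 nm | reagent = glucose with 1 mM ATP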
H9c2 protect = myocardial damage modulation in H9c2 cells. H9c2 cardiomyocytes, H2O2 injury protection, ATPLite, 2 h. protection from H2O2 cell death, % at 20 µM. hit rate 0.63% among 360,000;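 active means compounds giving at least 50% protection of heart cells from peroxide-induced death in the single-dose screen, raw or plate-pattern-corrected value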;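 further: 0% = DMSO wells with peroxide and 100% = DMSO wells without peroxide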
* = called active by the depositor; i = inactive; nt = no result shown. Only some compounds are listed: those with a hit (about 2.1% of all), similar ones and a draw of the others.

SMILES | UCH37 DUB inh | aDG glyco up | B2AR ag | PfG6PD inh | HKDC1 inh | H9c2 protect
COc1ccccc1NC(c1cccnc1)c1ccc2cccnc2c1O (stereo not given) | 6.9 | -0.1 | 1.1 | 39.8 | -14.2 | 46.9
O=C(N/N=C\c1cn(-c2ccccc2)nc1-c1ccccc1)c1ccc2c(c1)OCO2 | nt | -0.1 | -2.4 | 6.5 | -8.6 | 52.5*
O=[N+]([O-])c1ccccc1S(=O)(=O)Oc1ccc(C=Nn2cnnc2)cc1 | 1.6 | nt | nt | nt | nt | nt
O=C(c1ccccc1)c1c[nH]cc1-c1ccccc1 | 4.0 | 2.3 | 3.5 | 1.6 | -9.3 | 0.6
C/C(=N\NC(=O)COc1ccccc1-c1ccccc1)c1ccc(O)cc1O | nt | 0.1 | 19.2 | -8.7 | -26.7 | 54.5*
C=CCn1cnc2c(c1=O)c1nc3ccccc3nc1n2-c1ccc(C)cc1 | 4.4 | nt | nt | nt | nt | nt
NC(=O)c1ccc(N=C2C(=O)Nc3ccc([N+](=O)[O-])cc32)cc1 | 84.4* | 0.0 | -0.7 | 36.4 | -23.6 | 9.0
CCOc1cccc(/C=N/NC(=O)c2ccc3c(c2)OCCO3)c1O | nt | 2.0 | 8.6 | -4.8 | -14.0 | 6.3
NC(=O)c1cccc(Nc2nc(C(N)CCc3ccccc3)cs2)n1 (stereo not given) | nt | -0.1 | nt | nt | nt | 76.6*
Clc1ccccc1-c1nc2ccccc2c2nc3ccccc3n12 | -6.4 | 0.2 | -26.2 | 6.1 | 13.6 | 7.5
NC(Cc1nc2ccccc2s1)=NO | 5.6 | nt | nt | nt | nt | nt
O=C1C2C3C=CC(C3)C2C(=O)N1c1ccc2ccccc2n1 (stereo not given) | 31.6* | 0.0 | 0.8 | 2.0 | -7.7 | -2.9
Cc1ccc(-c2nnc3ccc(SCC(=O)N4CCc5ccccc54)nn23)cc1 | -22.1 | 0.1 | 13.1 | -9.4 | 2.5 | -14.2
COc1ccc(/C=C2/CCCC(CN(C)C)C2=O)cc1 (stereo not given) | nt | -0.6 | 1.6 | 44.4 | 15.1 | -20.5
CCN1CCN(C(=O)/C=C/c2ccc(C)o2)CC1 | 5.5 | 0.0 | 1.6 | 21.8 | -7.7 | 9.2
NNC(=O)CSc1cccc2cccnc12 | -11.0 | -0.1 | 0.2 | 3.6 | -9.6 | 4.3
CC(C)(C)C(=O)Nc1ccc(C(=O)N/N=C/c2ccccc2OC(=O)c2ccccc2)cc1 | nt | 0.4 | -0.3 | -21.2 | -3.1 | 52.5*
COc1ccc(C=NNc2ccc(S(=O)(=O)Nc3ccccc3C(=O)O)cc2[N+](=O)[O-])c(OC)c1 | 31.5* | -0.1 | -9.9 | -24.9 | 3.1 | -3.8
CC1CCCC(C)N1N=C/C=C/c1ccccc1[N+](=O)[O-] (stereo not given) | 2.9 | nt | nt | nt | nt | nt
O=C(c1ccccc1)C1CC=CCC1C(=O)c1ccccc1 (stereo not given) | 3.8 | -0.2 | 43.8* | 11.5 | 0.8 | -2.5
CCOc1cc(/C=C/c2nc3cc(C)c(C)cc3s2)ccc1OCC(=O)N1CCOCC1 | i | 0.0 | -8.1 | 13.2 | -5.8 | -2.2
Cc1ccc(-c2nn3c(C)nnc3c3ccccc23)cc1S(=O)(=O)NC(C)c1ccccc1 (stereo not given) | 2.7 | -0.7 | 25.7 | 0.7 | 13.7 | 90.9*
CCOC=Nc1c(C#N)c(CC#N)nn1-c1ccccc1 | -0.6 | nt | nt | nt | nt | nt
Nc1nc2ccc(C(=O)Nc3ccc(N4CCOCC4)cc3)cc2s1 | 0.6 | 0.0 | -0.7 | 16.7 | 0.8 | 1.7
COc1ccc(C=NNC(=S)Nc2ccccc2)cc1COc1cccc(C)c1C | 0.4 | nt | nt | nt | nt | nt
SMILES | UCH37 DUB inh | aDG glyco up | B2AR ag | PfG6PD inh | HKDC1 inh | H9c2 protect
COc1ccc(Nc2nc(C(=O)N3CCc4cc(OC)c(OC)cc4C3)cs2)cc1 | 1.7 | -0.4 | 24.6 | -11.5 | -0.9 | 73.8*
CCOc1ccc(Nc2cc(C)nc(N3CCOCC3)n2)cc1 | -4.8 | 0.0 | -3.8 | -2.6 | -10.8 | 4.3
O=c1cc(N=Nc2ccc(Cl)cc2)[nH]c(=O)[nH]1 | 4.7 | -0.3 | 51.0* | 7.5 | 17.7 | -21.8
O=c1cc(CN2CCN(S(=O)(=O)c3cccc(Cl)c3)CC2)c2ccc(O)cc2o1 | -314.5 | 0.4 | 16.0 | -0.2 | 23.2 | 54.0*
O=C(c1cc2nc(-c3ccccc3)cc(-c3ccccc3)n2n1)N1CCN(C(=O)c2ccco2)CC1 | -76.6 | -0.3 | 1.9 | 17.0 | -4.1 | 104.1*
CCOc1ccc(CCN2C(=O)C(=O)N([C@H](CCCN(C)Cc3ccccc3)CNCc3ccccc3)C[C@@H]2C(C)C)cc1 | 5.9 | nt | nt | nt | nt | nt
COc1cc(/C=C2\SC(=O)N(Cc3ccc(Cl)cc3)C2=O)cc([N+](=O)[O-])c1O | 21.9* | 0.8 | 25.4 | -3.4 | 17.4 | -17.0
COc1cc(C)cc2oc(=O)c(CC(=O)N3CCN(C(=O)C4COc5ccccc5O4)CC3)c(C)c12 (stereo not given) | -310.5 | 0.0 | 9.2 | 1.2 | 1.2 | 47.0*
Cc1cc(Nc2ccccc2C(=O)O)nc2nc3ccccc3c(=O)n12 | 1.6 | -0.1 | -1.6 | -14.7 | 0.8 | 81.0*
CCOC(=O)c1ccc(NC(=O)Nc2ccc(OC)c(OC)c2)cc1 | 4.8 | 0.1 | -61.6 | 13.8 | 4.0 | 19.8
COC(=O)c1cc2ccccn2c2c(C(=O)OC)c(C(=O)OC)cc1-2 | 6.1 | -0.2 | 5.8 | 7.4 | 8.3 | 79.4*
Cc1cccc(-n2[nH]c(C)c(C=Nc3ccc4[nH]c(=O)[nH]c4c3)c2=O)c1 | 5.2 | -0.3 | 11.9 | 17.6 | 7.7 | 56.3*
CCN1CCN(c2nnc(-c3ccccc3)c3ccccc23)CC1 | 0.8 | 0.1 | -8.7 | 3.9 | -2.4 | 2.7
COc1cc(CNc2ncnc3c2[nH]c2ccc(C)cc23)cc(OC)c1 | -22.8 | 0.1 | 16.5 | 13.5 | -1.1 | -8.2
COc1ccc(-c2cn3cccnc3n2)cc1NC(=O)c1ccc(Br)o1 | -162.1 | -0.3 | 12.3 | 14.8 | -4.8 | 57.5*
Cc1ccc(N2C(=O)C3C(c4ccccc4)N4CCCN4C3(C)C2=O)cc1 (stereo not given) | -1.9 | 0.2 | 43.5* | -13.6 | -17.1 | 7.7
Cc1oc(N=Cc2ccccc2)c(C#N)c1C | 1.9 | nt | nt | nt | nt | nt
COCCNC(=O)COC(=O)c1ccc(OCC(=O)Nc2ccccc2OC)c(OC)c1 | -1.0 | 0.0 | 8.7 | 0.0 | -8.2 | 56.3*
COc1ccc(CCCC(=O)N/N=C/c2cccc(OC)c2O)cc1C | nt | 0.5 | 7.9 | 0.0 | -5.1 | 53.4*
COc1ccc(Cc2nc3ccccc3n2CC(=O)N/N=C/c2ccc(C)cc2O)cc1OC | nt | 0.0 | 7.9 | 13.1 | -14.6 | 51.9*
COc1ccc(OC)c(Nc2cc3ccccc3c(=O)[nH]2)c1 | -2.1 | -0.2 | -2.0 | 36.1 | 11.3 | 53.6*
O=C(Nc1sc2c(c1C(=O)O)CCC2)c1ccccc1Cl | 8.2 | -0.1 | 10.9 | 7.1 | -0.5 | 1.4
CC(NCc1cccc(OCc2ccccc2)c1)C(O)c1ccccc1 (stereo not given) | 6.6 | 0.7 | 3.8 | 16.2 | -3.4 | 5.4
CC(=NNc1nc2ccccc2[nH]1)c1ccc(C)o1 | 6.4 | nt | nt | nt | nt | nt
COc1ccc(C(=O)NN=C(C)CC(=O)Nc2ccc3c(c2)OCCO3)c(OC)c1 | -0.2 | nt | nt | nt | nt | nt
Cc1ccc(N2C(=O)CS/C2=C(\C(Cl)=C(Cl)Cl)[N+](=O)[O-])cc1 | 4.1 | 0.3 | 12.3 | -9.3 | -0.4 | 69.4*
